Legend:
[1] = Selectivity index, ratio of CC50 for african green monkey Vero cells to IC50 for Trypanosoma cruzi 320I04 intracellular amastigotes; format: functional
Trypanosoma cruzi [2] = test: Antiparasitic activity against Trypanosoma cruzi 320I04 epimastigotes […] after 72 hrs; format: functional, organism-based
How it was run: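 Free parasite forms (T. cruzi 320I04 epimastigotes; L. chagasi MHOM/BR/74/PP75 promastigotes) exposed to compounds for 72 h at 27 °C. IC50/IC90 taken as the concentrations giving 50% or 90% growth inhibition. Values are representative of one experiment out of three.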

[3] = Selectivity index, ratio of CC50 for human THP1 cells to IC50 for Leishmania chagasi MHOM/BR/74/PP75 promastigotes; format: functional, THP-1
How it was run: (§1)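 SI calculated as Vero CC50 divided by T. cruzi IC50, or THP-1 CC50 divided by L. chagasi IC50. Both values come from 72 h exposures: parasites at 27 °C, mammalian cells at 37 °C with MTT read-out.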

Leishmania chagasi = test: Antiparasitic activity against Leishmania chagasi MHOM/BR/74/PP75 promastigotes infected in human THP1 cells after 72 hrs; conditions: MHOM/BR/74/PP75, THP-1, 72 h
[4] = Cytotoxicity against human THP1 cells after 72 hrs by MTT assay; format: cell-based; conditions: THP-1 cells
How it was run: (§2)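 Vero or transformed THP-1 cells exposed to a 3-fold compound dilution series, in triplicate, for 72 h at 37 °C. Toxicity read by MTT reduction. CC50/CC90 taken as the concentrations killing 50% or 90% of cells. Values are representative of one experiment out of three.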

[5] = Selectivity index, ratio of CC50 for african green monkey Vero cells to IC50 for Trypanosoma cruzi 320I04 epimastigotes; format: functional; how it was run: as §1
Trypanosoma cruzi [6] = test: Antiparasitic activity against Trypanosoma cruzi 320I04 intracellular amastigotes infected in african green monkey Vero cells after 72 hrs; format: functional, organism-based; conditions: 320I04, Vero
[7] = Cytotoxicity against african green monkey Vero cells after 72 hrs by MTT assay; format: cell-based; conditions: chlorocebus sabaeus; how it was run: as §2

Structure (SMILES) | IC50 (Trypanosoma cruzi [2]) [µM] | IC90 (Trypanosoma cruzi [2]) [µM] | IC50 (Leishmania chagasi) [µM] | IC90 (Leishmania chagasi) [µM] | IC50 (Trypanosoma cruzi [6]) [µM] | IC90 (Trypanosoma cruzi [6]) [µM] | Ratio CC50/IC50 [1] | Ratio CC50/IC50 [3] | CC50 at 72 h [4] [µM] | CC90 at 72 h [4] [µM] | Ratio CC50/IC50 [5] | CC50 at 72 h [7] [µM] | CC90 at 72 h [7] [µM]
O=[N+]([O-])c1ccccc1[C@@H]1C[C@@H]2Cc3ccc4ccccc4c3N1O2 | 1.4 | 29.3 | 40.9 | 209 | > 100 | > 100 | <0.4 | >7.3 | > 300 | > 300 | 28.7 | 40.2 | > 300
Clc1ccccc1[C@@H]1C[C@@H]2Cc3ccc4ccccc4c3N1O2 | 100 | 293 | 184 | > 300 | > 100 | > 100 | <0.4 | >1.6 | > 300 | > 300 | 0.4 | 37.2 | > 300
Clc1cccc([C@@H]2C[C@@H]3Cc4ccc5ccccc5c4N2O3)c1 | 12.6 | 80.1 | 32.7 | > 300 | 13.1 | > 100 | >22.9 | >9.2 | > 300 | > 300 | >23.8 | > 300 | > 300
O[C@@H]1Cc2ccc3ccccc3c2N[C@H](c2ccc(F)cc2)C1 | 1.1 | 11.6 | 21 | 120 | 14.8 | > 30 | 6.8 | 3.9 | 81.9 | > 250 | 91.4 | 100 | > 250
O[C@@H]1Cc2ccc3ccccc3c2N[C@H](c2ccc(Cl)cc2Cl)C1 | 1 | 19.4 | 11 | 28.2 | > 30 | > 30 | <1.5 | 7.2 | 79.4 | 92.7 | 45.4 | 45.4 | > 200
COc1cccc([C@@H]2C[C@@H]3Cc4ccc5ccccc5c4N2O3)c1 | 82.7 | > 300 | 16.4 | 49.5 | 89.6 | > 100 | >3.3 | >18.3 | > 300 | > 300 | >3.6 | > 300 | > 300
O[C@@H]1Cc2ccc3ccccc3c2N[C@H](c2cccc(Cl)c2)C1 | 1.4 | 54.9 | 6 | 67.3 | 23.4 | > 30 | 1.3 | 7.2 | 43.2 | 177 | 21.9 | 30.7 | > 200
C[C@@H]1[C@H](O)[C@@H](C)/C=C/C=C/C=C/C=C/C=C/C=C/C=C/[C@H](O[C@@H]2O[C@H](C)[C@@H](O)[C@H](N)[C@@H]2O)C[C@@H]2O[C@](O)(C[C@@H](O)C[C@@H](O)[C@H](O)CC[C@@H](O)C[C@@H](O)CC(=O)O[C@H]1C)C[C@H](O)[C@H]2C(=O)O [AMPHOTERICIN B] |  |  | 0.01 | 0.03 |  |  |  | 17 | 0.17 | 0.18 |  |  | 

The next lines start with results.

IC50 (Trypanosoma cruzi [2]) [µM] | IC90 (Trypanosoma cruzi [2]) [µM] | IC50 (Leishmania chagasi) [µM] | IC90 (Leishmania chagasi) [µM] | IC50 (Trypanosoma cruzi [6]) [µM] | IC90 (Trypanosoma cruzi [6]) [µM] | Structure (SMILES) | Ratio CC50/IC50 [1] | Ratio CC50/IC50 [3] | CC50 at 72 h [4] [µM] | CC90 at 72 h [4] [µM] | Ratio CC50/IC50 [5] | CC50 at 72 h [7] [µM] | CC90 at 72 h [7] [µM]
5.7 | 35.1 | 46 | 67.1 | 19.3 | > 30 | O[C@@H]1Cc2ccc3ccccc3c2N[C@H](c2ccccc2)C1 | 5.6 | 2.2 | 102 | > 300 | 18.9 | 108 | > 268
10.7 | 19.4 | 18.3 | 55.7 | > 100 | > 100 | O[C@@H]1Cc2ccc3ccccc3c2N[C@H](c2cccc(Br)c2)C1 | 0.5 | 2.3 | 41.7 | > 250 | 4.6 | 49.5 | > 250
17.5 | 82.3 | 10.4 | 31.3 | 18.4 | 76.3 | Brc1cccc([C@@H]2C[C@@H]3Cc4ccc5ccccc5c4N2O3)c1 | >13.6 | >24 | > 250 | > 250 | >14.3 | > 250 | > 250
11.4 | 176 | 73.4 | > 250 | > 100 | > 100 | Brc1ccc([C@@H]2C[C@@H]3Cc4ccc5ccccc5c4N2O3)cc1 |  | >3.4 | > 250 | > 250 | 21.9 | > 250 | > 250
17 | 44.1 | 35.2 | 41.2 | > 100 | > 100 | Cc1cccc([C@@H]2C[C@@H]3Cc4ccc5ccccc5c4N2O3)c1 | >3 | >8.5 | > 300 | > 300 | >17.6 | > 300 | > 300
4.8 | 17 |  |  |  | 11 | CC1CS(=O)(=O)CCN1/N=C/c1ccc([N+](=O)[O-])o1 (centres undefined) [NIFURTIMOX] |  |  |  |  |  | 114 | > 300
0.5 | 11 | 30.6 | 64.6 | 10.6 | > 30 | O[C@@H]1Cc2ccc3ccccc3c2N[C@H](c2ccccc2Cl)C1 | 9.1 | 2.2 | 66.1 | > 300 | 193 | 96.5 | > 250
10.2 | 15.9 | 18.5 | 37.1 | 9.9 | 29.7 | O[C@@H]1Cc2ccc3ccccc3c2N[C@H](c2ccc(Br)cc2)C1 | 6.7 | 4.3 | 79 | > 200 | 6.5 | 66.1 | > 200
11.5 | > 350 | 21.2 | 175 | > 100 | > 100 | c1ccc([C@@H]2C[C@@H]3Cc4ccc5ccccc5c4N2O3)cc1 | <0.7 | >16.5 | > 350 | > 350 | 6.3 | 72.9 | > 350
